Series [1] deals with Trypanosoma cruzi. Description: Antiparasitic activity against epimastigote stage of Trypanosoma cruzi infected in Vero cells assessed as parasite growth inhibition […] by hemocytometery. It counts as functional, organism-based. In a few lines:
(§1)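 Exponential-phase T. cruzi Sylvio X10 epimastigotes (LIT medium with hiFCS) or L. (L.) infantum MHOM/BR/74/PP75 promastigotes (RPMI 1640, hemin, HEPES, 10% hiFCS) were exposed to threefold serial dilutions (0.3–300 µg/mL) for 72 h at 28 °C. Viable parasites were counted by hemocytometer with 0.25% eosin yellow. IC50 came from sigmoidal regression, given as mean ± SD.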

Series [2] is described as follows: Selectivity index, ratio of CC50 for African green monkey Vero cells to IC50 for epimastigote stage of Trypanosoma cruzi. The format is functional. The procedure, abridged:
(§2)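 Selectivity index was calculated as CC50 in Vero (T. cruzi) or THP-1 (L. infantum) cells divided by parasite IC50. Both values came from 72 h mammalian-cell MTT assays and the parasite assays; SI ≥ 3 was defined as parasite-selective.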

Series [3] relates to Trypanosoma cruzi. Description: Antiparasitic activity against amastigote stage of Trypanosoma cruzi infected in Vero cells assessed as parasite growth inhibition after 24 hrs by hemocytometery. It counts as functional, organism-based. The note with it: Trypanosoma cruzi, Vero, 24 h; read-out: IC50. The procedure, abridged:
(§3)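 Host cells were Vero for T. cruzi (infected with tissue-derived trypomastigotes) and THP-1 (PMA-transformed, 10 ng/mL) for L. (L.) infantum (infected with late-phase promastigotes), at 1:10 cell:parasite for 24 h. Serial dilutions were given as two doses, the second on day 3 with a medium change. Read-out was % infected cells on methanol-fixed, Giemsa-stained slides (300 cells). IC50 came from sigmoidal regression; experiments in duplicate, concentrations in triplicate.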

A short description of series [4]: Selectivity index, ratio of CC50 for African green monkey Vero cells to IC50 for amastigote stage of Trypanosoma cruzi. It counts as functional. The procedure, abridged: as §2
The test system of series [5] is Leishmania infantum. Description: Antiparasitic activity against amastigote stage of Leishmania infantum infected in THP1 cells assessed as parasite growth inhibition after 24 hrs by hemocytometery. The format is functional, organism-based, THP-1. As to conditions: Leishmania infantum, THP-1, 24 h; read-out: IC50. The procedure, abridged:
as §3

Series [6] can be described thus: Cytotoxicity against African green monkey Vero cells. It counts as cell-based. The note with it: chlorocebus sabaeus. The procedure, abridged: (§4)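 Vero monolayers or THP-1 cells (made adherent with 10 ng/mL PMA), in RPMI 1640 with 10% hiFCS, were exposed to compound (0.3–300 µg/mL) for 72 h at 37 °C, 5% CO2. Viability was measured by MTT, with formazan dissolved in DMSO and read at 580 nm. % cytotoxicity was calculated against untreated cells; CC50 came from sigmoidal regression, given as mean ± SD.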

A short description of series [7]: Selectivity index, ratio of CC50 for human THP1 cells to IC50 for promastigote stage of Leishmania infantum. The format is functional, THP-1. In a few lines: as §2
The nature of series [8]: Selectivity index, ratio of CC50 for human THP1 cells to IC50 for amastigote stage of Leishmania infantum. The format is functional, THP-1. In a few lines:
as §2

Series [9] is described as follows: Cytotoxicity against human THP1 cells. The format is cell-based. The note with it: THP-1 cells. The procedure, abridged: as §4
In series [10] the test system is Leishmania infantum. The series can be described thus: Antiparasitic activity against promastigote stage of Leishmania infantum assessed as parasite growth inhibition after 72 hrs by hemocytometery.
For series [11], the system named is Leishmania infantum. The series can be described thus: Antiparasitic activity against promastigote stage of Leishmania infantum infected in THP1 cells assessed as parasite growth inhibition […] by hemocytometery. It counts as functional, organism-based. The note with it: THP-1. The procedure, abridged: as §1

Structures are written as SMILES.

By IC50 is commonly meant the concentration that gives 50% inhibition. Usually CC50 stands for the concentration that lowers cell viability or growth by half. In the case of `FC(F)(F)Oc1ccc2c(c1)C[C@@H]1C[C@@H](c3ccco3)N2O1` (racemic), the IC50 in the series with Trypanosoma cruzi [1] is 166 µM; in the series on Trypanosoma cruzi [3] it was 319 µM; with Leishmania infantum [5] it was 172 µM; with Leishmania infantum [10] it was 16 µM. Further, the “Selectivity Index” value in series [2] amounted to 0.6; in series [4], 0.3; in series [7] it was 19.9; in [8], 1.9. For the same molecule, the 50% cytotoxic concentration (CC50) in series [6] was found to be 93.4 µM; in series [9] it was 319 µM.
`C[C@@H]1[C@H](O)[C@@H](C)/C=C/C=C/C=C/C=C/C=C/C=C/C=C/[C@H](O[C@@H]2O[C@H](C)[C@@H](O)[C@H](N)[C@@H]2O)C[C@@H]2O[C@](O)(C[C@@H](O)C[C@@H](O)[C@H](O)CC[C@@H](O)C[C@@H](O)CC(=O)O[C@H]1C)C[C@H](O)[C@H]2C(=O)O` [AMPHOTERICIN B]: the figures for the 50% inhibitory concentration (IC50) in the series with Leishmania infantum [5] and in the series with Leishmania infantum [10] were 0.01 µM and 0.03 µM, respectively. Moreover, the “Selectivity Index” value amounted to 927.5 in [7] and 456.6 in [8]. Half-maximal cytotoxicity in series [9] (CC50) was put at 29.7 µM.
Turning to `Cc1ccsc1[C@@H]1C[C@H]2Cc3ccccc3N1O2` (racemic), the IC50 in the series on Trypanosoma cruzi [1] is 27.6 µM; with Trypanosoma cruzi [3], 134 µM; with Leishmania infantum [5], 368 µM; in the series with Leishmania infantum [10], 56.6 µM. In addition, the “Selectivity Index” value in series [2] stood at 16.4; in series [4] it was 3.4; in series [7] it was 6.7; in series [8], 1. Further, the values for the CC50 in series [6] and in [9] were 453 µM and 377 µM, respectively.
Regarding `Cc1ccc([C@@H]2C[C@H](O)Cc3cc(Cl)ccc3N2)o1` (relative stereo), the IC50 with Trypanosoma cruzi [1] was 61.8 µM; in the series with Trypanosoma cruzi [3] it was 323 µM; with Leishmania infantum [5] it was greater than 361 µM; with Leishmania infantum [11], 110 µM. Moreover, the entries for the “Selectivity Index” value in series [2], in series [4] and in series [7] were 4.9, 0.93 and greater than 9.9, respectively. Also, the CC50 in series [6] is 300 µM; in series [9], greater than 1080 µM.
As for `Cc1ccc([C@@H]2C[C@H]3Cc4ccccc4N2O3)o1` (racemic), the half-maximal inhibitory concentration (IC50) in the series with Trypanosoma cruzi [1] is 92.9 µM; with Trypanosoma cruzi [3], greater than 415 µM; in the series with Leishmania infantum [5], 398 µM; in the series on Leishmania infantum [10], 27.3 µM. Moreover, the figures for the “Selectivity Index” value in series [2], in series [7] and in series [8] were 5.7, 14.5 and 1, respectively. In addition, the CC50 in series [6] was 533 µM; in series [9] it was 394 µM.
Turning to `O[C@@H]1Cc2ccccc2N[C@H](c2cccs2)C1` (relative stereo), the IC50 is 219 µM in the series on Trypanosoma cruzi [1], greater than 408 µM in the series with Trypanosoma cruzi [3], 138 µM in the series with Leishmania infantum [5] and 146 µM in the series with Leishmania infantum [10]. Moreover, the “Selectivity Index” value came out at 4.5 in series [2], 5.3 in [7] and 5.6 in [8]. Besides, the CC50 in [6] is 986 µM; in series [9], 773 µM.
In the case of `Cc1ccsc1[C@@H]1C[C@H](O)Cc2cc(F)ccc2N1` (relative stereo), the IC50 in the series with Trypanosoma cruzi [1] is 45.9 µM; in the series on Trypanosoma cruzi [3], greater than 120 µM; in the series with Leishmania infantum [5], greater than 120 µM; with Leishmania infantum [11] it was 62.5 µM. Also, the results for the “Selectivity Index” value in series [2] and in series [7] were 5.3 and 28.9, respectively. The cytotoxic concentration (CC50) in series [6] turned out to be 243 µM; in [9] it was 1810 µM.
As to `Clc1ccc2c(c1)C[C@@H]1C[C@@H](c3ccc(Br)s3)N2O1` (racemic), the IC50 with Trypanosoma cruzi [1] amounted to 14.7 µM; with Trypanosoma cruzi [3] it was 23.9 µM; in the series with Leishmania infantum [5], 65.2 µM; in the series on Leishmania infantum [10], 14.3 µM. In addition, the “Selectivity Index” value was 113.4 in series [2], 69.8 in [4], greater than 117.9 in series [7] and greater than 25.9 in series [8]. The CC50 was 1660 µM in series [6] and greater than 1690 µM in series [9].
With `O[C@@H]1Cc2cc(OC(F)(F)F)ccc2N[C@H](c2ccco2)C1` (relative stereo), the IC50 in the series on Trypanosoma cruzi [1] was 606 µM; with Trypanosoma cruzi [3], greater than 106 µM; with Leishmania infantum [5], greater than 106 µM; in the series with Leishmania infantum [11] it was 45.9 µM. The “Selectivity Index” value in series [2] was 0.3; in series [7], 2.9. Moreover, the CC50 amounted to 166 µM in series [6] and 134 µM in series [9].
For the molecule `O[C@@H]1Cc2cc(F)ccc2N[C@H](c2ccoc2)C1`, the IC50 is 177 µM in the series with Trypanosoma cruzi [1], greater than 405 µM with Trypanosoma cruzi [3], greater than 405 µM with Leishmania infantum [5] and 365 µM with Leishmania infantum [11]. The “Selectivity Index” value in series [2] stood at 5.9; in series [7], 1.9. The CC50 in series [6] is 1040 µM; in [9] it was 689 µM.
In the case of `Fc1ccc2c(c1)C[C@@H]1C[C@@H](c3cccs3)N2O1` (racemic), the half-inhibitory concentration (IC50) with Trypanosoma cruzi [1] is 104 µM; in the series on Trypanosoma cruzi [3], 103 µM; in the series with Leishmania infantum [5], 177 µM; in the series with Leishmania infantum [10], 11.5 µM. Further, the “Selectivity Index” value was 13.5 in series [2], 13.5 in series [4], 86.6 in series [7] and 5.6 in [8]. Besides, the CC50 was found to be 1400 µM in series [6] and 991 µM in series [9].
Take `Cc1ccc([C@@H]2C[C@H](O)Cc3cc(F)ccc3N2)s1` (relative stereo): the IC50 with Trypanosoma cruzi [1] was 164 µM; in the series on Trypanosoma cruzi [3] it was 123 µM; in the series on Leishmania infantum [5], greater than 120 µM; with Leishmania infantum [11], 16.9 µM. Moreover, the “Selectivity Index” value came to 4.9 in series [2], 6.53 in series [4] and 18.5 in series [7]. In addition, the CC50 was 801 µM in [6] and 312 µM in [9].
As to `Cc1ccsc1[C@@H]1C[C@H]2Cc3cc(F)ccc3N1O2` (racemic), the IC50 with Trypanosoma cruzi [1] came out at 102 µM; in the series with Trypanosoma cruzi [3] it was 330 µM; in the series with Leishmania infantum [5], 204 µM; with Leishmania infantum [10] it was 75.9 µM. For the same molecule, the “Selectivity Index” value was found to be 5.9 in [2], 1.8 in series [4], 2.9 in series [7] and 1.1 in series [8]. In addition, the CC50 in series [6] was 601 µM; in [9] it was 221 µM.
With `c1csc([C@@H]2C[C@H]3Cc4ccccc4N2O3)c1` (relative stereo), the IC50 in the series with Trypanosoma cruzi [1] was 198 µM; in the series on Trypanosoma cruzi [3], greater than 411 µM; with Leishmania infantum [5], 406 µM; in the series on Leishmania infantum [10] it was 15.9 µM. The entries for the “Selectivity Index” value in series [2], in [7] and in [8] were 11.6, 45.7 and 1.8, respectively. Also, the CC50 in series [6] came to 2310 µM; in series [9], 727 µM.
